Measured values from ChEMBL document CHEMBL1147781, “Design, synthesis and in vitro antimalarial activity of an acylhydrazone library” (Bioorg Med Chem Lett, 2006).

What was measured:
[1] = tested on: MRC5; test: Relative antimalarial activity to cytotoxicity as selectivity index (CC50/IC50); assay type: functional
[2] = tested on: Plasmodium falciparum; test: Growth inhibition of chloroquine-resistant Plasmodium falciparum FcB1 at 1 uM; assay type: functional
[3] = tested on: Plasmodium falciparum; test: Antimalarial activity against chloroquine-resistant Plasmodium falciparum FcB1; assay type: functional, organism-based
Procedure, shortened: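 P. falciparum FcB1 (chloroquine-resistant) growth inhibition; IC50 reported as mean ± SD of two to three independent experiments.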

[4] = tested on: MRC5; test: Cytotoxicity against human diploid embryonic lung MRC5 cells by colorimetric MTT assay; assay type: functional
Procedure, shortened: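 Human MRC5 cells were used, with the value reported as CC50 in µM. Results are given as the mean ± SD of two to three independent experiments.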

SMILES	Ratio CC50/IC50 [1]	inhibition at 1 µM [2]	IC50 [3]	CC50 [4]
CCN(CC)c1ccc(/C=N/NC(=O)c2ccccc2)c(O)c1	1	60%	1100 nM	1100 nM
COc1ccc(C(=O)N/N=C/c2cc(C(C)(C)C)ccc2O)cc1		53%	2300 nM	> 100000 nM
Cc1ccc(O)c(/C=N/NC(=O)c2ccc(C(C)(C)C)cc2)c1	7.4	65%	2200 nM	16300 nM
O=C(N/N=C/c1ccccc1O)c1ccc(O)cc1		11%		
O=C(N/N=C/c1ccccc1O)c1ccc(Cl)cc1		25%		
CC(C)(C)c1ccc(O)c(/C=N/NC(=O)c2cccs2)c1	7.5	52%	1600 nM	12000 nM
O=C(N/N=C/c1ccccc1O)c1cccs1		13%		
CC(C)(C)c1ccc(O)c(/C=N/NC(=O)c2ccc(Cl)cc2)c1	1	69%	2900 nM	3600 nM
CCN(CC)c1ccc(/C=N/NC(=O)c2ccc(C(C)(C)C)cc2)c(O)c1	1	73%	900 nM	1100 nM
O=C(Cc1ccccc1)N/N=C/c1ccccc1O		27%		
CC(C)(C)c1ccc(O)c(/C=N/NC(=O)c2ccccc2)c1	2	59%	1300 nM	2600 nM
Cc1ccc(O)c(/C=N/NC(=O)c2ccc(Cl)cc2)c1		52%	1900 nM	> 100000 nM
O=C(N/N=C/c1ccccc1O)c1ccccc1		35%		
CC(C)(C)c1ccc(O)c(/C=N/NC(=O)c2ccc([N+](=O)[O-])cc2)c1	1	81%	1600 nM	1100 nM
CC(C)(C)c1ccc(C(=O)N/N=C/c2cc(Br)ccc2O)cc1		52%	1700 nM	> 100000 nM
CCN(CC)c1ccc(/C=N/NC(=O)c2ccc([N+](=O)[O-])cc2)c(O)c1	2.5	69%	1000 nM	2500 nM
CCN(CC)CCCC(C)Nc1ccnc2cc(Cl)ccc12 (centres undefined) [CHLOROQUINE]				50000 nM
O=C(N/N=C/c1ccccc1O)c1cccnc1 [N'-(2-HYDROXYBENZYLIDENE)NICOTINOHYDRAZIDE]		26%		
O=C(N/N=C/c1ccccc1O)c1ccncc1 [SALINAZID]		22%		
